Read-outs that look alike come from different tables or passages of the source. One block for each compound: values may come before it.
Tests used:
[1] = target: T1, dSERT (Drosophila melanogaster, UniProt P51905); assay: inhibition of [3H]5-HT uptake in Xenopus oocytes; format: cell-based
T1 sequence (P51905 1-622): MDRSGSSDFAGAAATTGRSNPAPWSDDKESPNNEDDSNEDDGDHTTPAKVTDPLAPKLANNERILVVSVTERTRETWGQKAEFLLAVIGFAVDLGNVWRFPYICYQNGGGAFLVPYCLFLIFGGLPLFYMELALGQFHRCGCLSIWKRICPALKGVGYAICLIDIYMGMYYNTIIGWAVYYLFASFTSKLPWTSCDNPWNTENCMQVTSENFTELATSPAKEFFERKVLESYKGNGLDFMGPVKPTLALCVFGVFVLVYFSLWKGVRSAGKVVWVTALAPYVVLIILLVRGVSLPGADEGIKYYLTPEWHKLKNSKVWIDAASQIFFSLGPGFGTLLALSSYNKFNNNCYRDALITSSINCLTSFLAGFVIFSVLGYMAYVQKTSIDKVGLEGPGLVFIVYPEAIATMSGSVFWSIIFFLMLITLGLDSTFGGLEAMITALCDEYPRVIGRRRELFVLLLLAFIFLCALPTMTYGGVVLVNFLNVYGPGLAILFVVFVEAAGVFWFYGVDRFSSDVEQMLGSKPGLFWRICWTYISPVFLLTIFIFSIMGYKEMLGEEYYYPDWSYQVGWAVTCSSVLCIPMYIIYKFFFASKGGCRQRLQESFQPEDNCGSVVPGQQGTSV
In short: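 Xenopus oocytes: defolliculated in collagenase A, kept at 18°C in supplemented ND96, injected with 50 ng dSERT cRNA, used 2–4 days later. Uptake ran 20 min in ND96 with 200 nM [3H]5-HT plus increasing competitor. Stopped by removal and six ND96 washes; SDS-solubilised at 60°C, 2 h; scintillation counted. Uninjected same-batch oocytes subtracted; normalised to no-drug control; one-site competition fit.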

[2] = target: T1, dSERT; assay: two-electrode voltage clamp of 5-HT-induced current in Xenopus oocytes; format: cell-based; settings: 10 μM 5-HT, ND96, −50 mV, room temperature
[3] = read-out: Ki (μM ± SEM) / dSERT, 200 nM [3H]5-HT, 20 min, ND96

SMILES: C=C[C@H]1C[N@@]2CC[C@H]1C[C@@H]2[C@@H](O)c1ccnc2ccccc12 [Cinchonine]
Ki [1, 3]: 6.4 ± 0.05 µM

SMILES: C=C[C@H]1CN2CC[C@H]1C[C@H]2[C@H](O)c1ccnc2ccccc12 [Cinchonidine]
Ki [1, 3]: 330 ± 19 µM

SMILES: CCN(CC)CCCC(C)Nc1ccnc2cc(Cl)ccc12 (stereo not shown) [Chloroquine]
% inhibition of I5HT at 100 μM [2]: quinidine > cinchonine > quinacrine > chloroquine > quinine = amodiaquin = cinchonidine

Ki [1]: 1.8 ± 0.11 µM
SMILES: C=C[C@H]1C[N@@]2CC[C@H]1C[C@@H]2[C@@H](O)c1ccnc2ccc(OC)cc12 [Quinidine]

Ki [1]: 102 ± 24 µM
SMILES: C=C[C@H]1C[N@@]2CC[C@H]1C[C@H]2[C@H](O)c1ccnc2ccc(OC)cc12 [Quinine]

SMILES: CCN(CC)CCCC(C)Nc1c2ccc(Cl)cc2nc2ccc(OC)cc12 (stereo not shown) [quinacrine]
% inhibition of I5HT at 100 μM [2]: quinidine > cinchonine > quinacrine > chloroquine > quinine = amodiaquin = cinchonidine

SMILES: CCN(CC)Cc1cc(Nc2ccnc3cc(Cl)ccc23)ccc1O [Amodiaquin]
% inhibition of I5HT at 100 μM [2]: amodiaquin, which did not impact 5-HT uptake, was as affective as quinine

— PMC5553891 (Neurochemistry international, 2013)
